Screens deposited in PubChem BioAssay by several laboratories.
Shown are actives, neighbours in structure and some others; about 6.7% of the full set was active somewhere.
T cruzi repl: blocks replication of Trypanosoma cruzi | AID 1885 | T. cruzi beta-gal in NIH3T3, luminescence, 90 h | inhibition, % (concentration not given with the values) | 300,000 compounds, 1.4% hits;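 active means mean inhibition across valid replicates above about 55%, limit read from the data; inconclusive means mean below that limit but half or more replicates reach it; inactive means mean below it, under half of replicates reach it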;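 further: signal also drops with host cell toxicity which is not excluded here; higher percent means less beta-gal luminescence so fewer parasites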
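System: Mouse NIH/3T3 fibroblasts infected with β-gal-expressing T. cruzi Tulahuen C4 | Quantity: NIH/3T3 cells, 5,000 per well | Reagent: 5000 reporter trypomastigotes per well | Dosing: Compound pinned at 50 nL/well, DMSO | Schedule: 3 h host attachment, then at least 90 h co-culture | Detection: GalScreen luminescence, 60 min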
Beta apoptosis: blocks beta cell apoptosis; AID 435005; 300,000 compounds, 0.8% hits; INS-1E cytokine-induced death, ATP luminescence, 48 h; percent of positive-control rescue, neutral wells zero; protection from apoptosis, % (no concentration beside the values);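 active means Every replicate reaches about 75%, or at least half do and their mean reaches it too, limit read from the data; inconclusive means At least half of replicates reach the limit but their mean does not; inactive means Under half of replicates reach the limit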;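 further: higher means more ATP so stronger rescue from cytokine killing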
CSC inhib: blocks cancer stem cells. cancer stem cell-like cells viability, luminescence. inhibition, % at 7.5 µM. 300,000 compounds, 1.1% hits; in the data active means inhibition above about 75%; inconclusive means no clear call, values can overlap the other calls; tested in HMLE shEcad cells
PREPL inh: human PREPL enzyme inhibition | 320,000 compounds, 0.68% hits | inhibition, % at 5.96 µM | recombinant PREPL, fluorescence polarization activity-based probe | Q4J6C6; in the data active means inhibition above about 43%
Target sequence (Q4J6C6 whole entry, looked up): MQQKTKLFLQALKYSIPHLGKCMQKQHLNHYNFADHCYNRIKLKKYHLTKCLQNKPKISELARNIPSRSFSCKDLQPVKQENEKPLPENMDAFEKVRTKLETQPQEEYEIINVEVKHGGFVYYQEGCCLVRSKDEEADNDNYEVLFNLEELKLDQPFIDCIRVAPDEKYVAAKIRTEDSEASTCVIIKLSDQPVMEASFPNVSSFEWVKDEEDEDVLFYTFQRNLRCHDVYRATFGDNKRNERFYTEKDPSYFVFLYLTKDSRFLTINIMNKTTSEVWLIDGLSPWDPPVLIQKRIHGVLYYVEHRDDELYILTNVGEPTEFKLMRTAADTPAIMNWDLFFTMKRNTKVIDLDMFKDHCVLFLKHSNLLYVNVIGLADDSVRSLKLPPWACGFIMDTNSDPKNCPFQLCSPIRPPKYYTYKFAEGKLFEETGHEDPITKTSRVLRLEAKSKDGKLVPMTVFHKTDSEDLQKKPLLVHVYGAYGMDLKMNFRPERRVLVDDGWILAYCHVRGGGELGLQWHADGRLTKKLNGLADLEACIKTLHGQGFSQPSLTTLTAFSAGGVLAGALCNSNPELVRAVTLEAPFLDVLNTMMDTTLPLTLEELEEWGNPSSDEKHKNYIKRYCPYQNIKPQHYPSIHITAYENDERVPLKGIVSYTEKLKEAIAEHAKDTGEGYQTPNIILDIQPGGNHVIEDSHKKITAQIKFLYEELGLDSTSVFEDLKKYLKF
CHOP inh: blocks CHOP induction under ER stress; CHO-K1 CHOP-promoter luciferase, tunicamycin-induced, 15-18 h; inhibition, % at 10 µM; 220,000 compounds, 3.8% hits;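 active means compounds that reduced the stress-induced luciferase reporter signal by more than about 70% of percent inhibition, limit read from the data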
GRIN3A LBD mod: NR3A (human) ligand-binding domain modulation | Tm shift relative to glycine control, % at 25 µM | 340,000 compounds, 2.5% hits | NR3A LBD differential scanning fluorimetry, Tm shift; 0% = protein alone, 100% = glycine-bound protein;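 active means melting temperature shift of at least 10% of the positive control shift, at one fixed dose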
Numbers stand for hits; . = inactive; ? = inconclusive; / = no result given.

SMILES	T cruzi repl	Beta apoptosis	CSC inhib	PREPL inh	CHOP inh	GRIN3A LBD mod
COc1cc(-c2noc(C)c2C#Cc2ccc(N)cc2)cc(OC)c1OC	.	.	108	.	/	.
CC1CCN(Cc2c(C(=O)N/N=C/c3ccc(C(F)(F)F)cc3)nnn2-c2nonc2N)CC1	.	.	.	.	/	.
Cc1ccc2nc(C(=O)N3CCc4c([nH]c5ccccc45)C3c3ccccn3)cn2c1 (centres undefined)	.	.	.	.	.	.
O=[N+]([O-])c1cc(-c2ccn[nH]2)ccc1Cl	.	.	.	.	.	15
Cc1cnc(C(=O)OCC(=O)NC23CC4CC(CC(C4)C2)C3)cn1	.	.	.	.	.	.
COc1ccc(-c2noc(-c3ccccc3-c3ccccc3)n2)cc1OC	.	.	80	.	.	.
O=C(Nc1ccc(S(=O)(=O)N2CCOCC2)cc1)c1ccc(Br)o1	.	.	.	.	.	26
CCC1CCCCN1C(=O)CSc1nc2c(cnn2-c2ccc(C)cc2)c(=O)[nH]1 (centres undefined)	.	.	.	.	.	16.1
CCC(O)C1CCN(C(=O)c2cc(COc3ccc4ncccc4c3)on2)CC1 (centres undefined)	.	106	.	.	.	.
O=C(Nc1ccc(NC(=O)c2cccs2)c(Cl)c1)c1cccs1	.	.	/	.	/	13
O=[N+]([O-])c1ccccc1-c1cc(-c2cc(Cl)ccc2O)n[nH]1	.	.	.	.	77	18
Cn1c(SCC(=O)n2c3c(c4ccccc42)CCCC3)nnc1-c1ccccc1	.	.	.	.	.	.
Fc1ccc2c(c1)Sc1ccc(Cl)cc1CC2N1CCN(CCC2OCCO2)CC1 (centres undefined)	.	.	.	.	/	.
O=C(Cn1c(=O)oc2ccccc21)NCC1COc2ccccc2O1 (centres undefined)	.	.	.	.	/	.
COC(=O)C1=C(C)N(C)C(C)=C(C(=O)OC)C1c1ccc(C(=O)OC)cc1	.	.	.	.	.	.
COc1ccc(-c2cc3nc(C)n(N)c(=O)c3s2)cc1	.	.	97	.	102	.
C=CCSC1=N/C(=C\c2ccsc2)C(=O)S1	.	.	.	.	.	.
Cc1cc2c(cc1S(=O)(=O)N1CCN(c3ccccc3F)CC1)OCC(=O)N2	.	.	.	.	/	13
N#C/C(=N\O)c1nc2ccccc2[nH]1	.	.	.	.	.	22
O=C(c1ccc(CSc2nc3ccncc3[nH]2)cc1)N1CCCCC1	.	.	.	.	.	.
CN(CC(=O)Nc1ccc(F)c(F)c1F)C1CCCCC1	.	.	.	.	75	.
Cc1cccc2cc(CNCC3CCCO3)c(Cl)nc12 (centres undefined)	.	.	.	.	.	.
O=C(N/N=C1\CC2CC=CC12)c1ccc(Br)cc1 (centres undefined)	.	.	.	.	.	.
O=C(NNC(=O)C1CCN(S(=O)(=O)c2ccc(Cl)cc2)CC1)c1ccc(S(=O)(=O)N2CCCCC2)cc1	.	.	.	.	.	22
CC(C)(C)C(=O)Nc1ccccc1N1CCN(C(=O)c2ccc(Cl)cc2)CC1	.	.	.	.	.	.
SMILES	T cruzi repl	Beta apoptosis	CSC inhib	PREPL inh	CHOP inh	GRIN3A LBD mod
Cc1cc(-c2onc3ccc(Cl)cc23)ccc1O	.	.	.	.	/	.
COc1cccc(CN2CC(C(=O)NCCc3ccc(C)s3)CCC2=O)c1 (centres undefined)	.	.	.	.	/	.
CC1=CN(S(=O)(=O)c2ccc(C)cc2)C[C@@H]2c3ccccc3N(S(=O)(=O)c3ccc(C)cc3)[C@H]12	/	/	/	/	/	17
COc1cccc(C(=O)OCC(=O)N2CCc3ccccc3C2)c1OC	/	.	.	.	/	.
O=C(CS(=O)(=O)Cc1ccccc1)NCc1ccccc1Cl	.	.	.	.	/	.
COCC(=O)n1nc(-c2ccccc2)nc1NCc1ccc(F)cc1	.	.	.	.	.	13
CCCOC(=O)c1ccc(-c2c(C)noc2-c2ccc(OC)cc2O)o1	.	.	.	.	93	.
Cc1cccc(C2=NN(c3ccc(Br)cc3)[C@@H](C(=O)N3CCOC3=O)[C@@H]2c2ccccc2)c1	/	/	/	/	/	15.4
CCOC(=O)C1(Cc2ccc(Cl)cc2)CCN(C(=O)CCc2ccncc2)CC1	.	.	.	.	.	.
CCc1ccc(C(=O)N/N=C/c2cccc3ccccc23)nc1	.	.	.	.	79	11
O=C(COC(=O)Cc1ccsc1)Nc1cccc(F)c1	/	.	/	.	/	.
Cc1ccc(Nc2ncnc(Cl)c2N)cc1	/	/	/	/	/	13
Cc1cc(Br)c(NC(=O)COC(=O)C2CCCCC2)c(Br)c1	/	.	.	.	/	.
CC1CCN(Cc2c(C(=O)N/N=C/c3cc(Cl)ccc3O)nnn2-c2nonc2N)CC1	60.6	88.4	/	.	/	.
C=CCn1cnc2c(c1=O)c1nc3ccccc3nc1n2/N=C/c1cccc(OC)c1	/	/	/	/	/	11.1
Cc1cc(N/N=C/c2cccc(F)c2)nc(NCc2ccccc2)n1	.	.	.	.	.	15
CC(=O)NCC(=O)OCC(=O)Nc1ccc(C(C)=O)cc1	.	.	.	.	.	13.1
O=C(NC1CCCc2ccccc21)c1cccc(F)c1 (centres undefined)	/	/	/	/	/	.
COc1ccc(C(=O)Nc2ccc(NC(C)=O)cc2)cc1S(=O)(=O)N1CCCCC1C (centres undefined)	/	.	.	.	/	.
CN1CCc2nc(SCc3ccc(Cl)cc3)c(C#N)c(-c3cccs3)c2C1	58	.	.	.	/	.
Fc1ccccc1SCc1nnc(-c2ccccc2Br)o1	.	.	.	.	.	.
O=C1C(Nc2cccc(O)c2)=C(N2CCCCC2)C(=O)c2ccccc21	.	/	/	.	.	.
Cc1ccc(/C=N/Nc2ccc(C(=O)O)cc2)s1	.	.	.	.	75	.
Cc1oc(C(C)(C)C)cc1C(N)=O	.	.	.	.	.	.
COc1cc(NC(=O)c2cc3ccccc3cc2O)c(OC)cc1Cl	.	111	76	.	83	33
CC(C)N(Cc1cn[nH]c1-c1ccc(-c2ccccc2)cc1)Cc1nccn1C	.	.	/	.	.	.
O=C(Nc1cc(S(=O)(=O)Nc2ccc(Cl)cc2)ccc1N1CCCCC1)c1ccc(F)cc1Cl	.	.	77.5	.	.	20.7
Cc1ccc(NC(=O)CSc2nnc(-c3ccccc3C)o2)cc1C	.	.	.	.	70	.
Cc1ccc2n(n1)c(=O)c(Cc1ccccc1)c([O-])[n+]2-c1ccccc1	.	.	.	.	.	.
